From ChEMBL document CHEMBL1821687, “Discovery, synthesis, and biological evaluation of novel SMN protein modulators” (J Med Chem, 2011)

Assays:
[1] = molecular target: Survival motor neuron protein (Homo sapiens) (UniProt Q16637); assay: Activation of SMN expressed in HEK293 cells assessed as concentration required to reach 50% of maximum luciferase signal by SMN2-promotor driven luciferase reporter gene assay; type: cell-based
How it was run: (§1)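 HEK-293 cells stably carrying the SMN2 reporter construct, kept in DMEM with 10% FCS, glutamax, pyruvate, pen/strep and 200 µg/mL hygromycin, and assayed without hygromycin. 2,000 cells/well were plated and adhered overnight at 37 °C, 5% CO2. Compounds were added as a 7-point titration, 50 µM to 25 nM final, in 0.46% DMSO, for 30–36 h. OneGlo luminescence was normalized to 4.5 mM sodium butyrate (100%) and DMSO (0%).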

[2] = molecular target: Survival motor neuron protein (Homo sapiens) (UniProt Q16637); assay: Activation of SMN expressed in HEK293 cells assessed as rate of induction by SMN2-promotor driven luciferase reporter gene assay relative to basal level; type: cell-based; set-up: concentration or dose not given beside the values; how it was run: as §1
Liver = assay: Half-life in mouse liver microsome at 1 uM; type: ADME; details: microsomes
Caco-2 [3] = assay: Apparent permeability from basolateral side to apical side of human Caco2 cells at 10 uM; type: ADME, cell-based; details: caco-2, 10 µM
[4] = molecular target: T1, Luciferin 4-monooxygenase (Luciola lateralis, UniProt Q01158); assay: Inhibition of fire fly luciferase; set-up: species or system Aquatica lateralis; details: read-out: IC50
T1 sequence (Q01158 whole entry): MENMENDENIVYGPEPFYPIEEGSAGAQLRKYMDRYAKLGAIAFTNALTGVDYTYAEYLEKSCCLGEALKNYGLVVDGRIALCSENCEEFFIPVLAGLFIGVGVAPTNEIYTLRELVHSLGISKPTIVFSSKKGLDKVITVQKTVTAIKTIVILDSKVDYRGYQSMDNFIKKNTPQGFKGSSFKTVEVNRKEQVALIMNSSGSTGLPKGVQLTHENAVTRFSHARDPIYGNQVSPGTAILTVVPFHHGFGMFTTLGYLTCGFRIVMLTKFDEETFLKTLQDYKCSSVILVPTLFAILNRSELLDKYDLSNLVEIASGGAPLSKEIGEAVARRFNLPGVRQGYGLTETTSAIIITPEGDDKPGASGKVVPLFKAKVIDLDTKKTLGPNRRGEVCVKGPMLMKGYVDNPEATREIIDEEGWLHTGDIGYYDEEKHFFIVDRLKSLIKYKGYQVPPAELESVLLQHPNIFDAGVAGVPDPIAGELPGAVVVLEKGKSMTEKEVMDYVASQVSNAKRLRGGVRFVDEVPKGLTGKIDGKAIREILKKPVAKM

Caco-2 [5] = assay: Apparent permeability from apical side to basolateral side of human Caco2 cells at 10 uM; type: ADME, cell-based; details: caco-2, 10 µM

Survival motor neuron protein (Homo sapiens), sequence (Q16637 whole entry): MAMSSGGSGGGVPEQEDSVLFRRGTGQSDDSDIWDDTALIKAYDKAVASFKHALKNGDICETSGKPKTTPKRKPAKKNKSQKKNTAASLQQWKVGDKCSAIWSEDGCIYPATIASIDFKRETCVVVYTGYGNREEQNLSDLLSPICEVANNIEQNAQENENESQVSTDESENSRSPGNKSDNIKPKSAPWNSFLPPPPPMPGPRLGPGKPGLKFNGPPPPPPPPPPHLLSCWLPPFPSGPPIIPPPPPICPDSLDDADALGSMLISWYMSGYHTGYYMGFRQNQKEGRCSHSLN

Compound | Activity [1] [µM] | Activity [2] [%] | t1/2 (Liver) [min] | Papp (Caco-2 [3]) [×10⁻⁶ cm/s] | IC50 [4] [µM] | Papp (Caco-2 [5]) [×10⁻⁶ cm/s]
CN(C)c1ccc(-c2csc(N3CCC(C(N)=O)CC3)n2)cc1 | 30.7 | 64 |  |  |  | 
NC(=O)C1CCN(c2ncc(-c3cccc(N4CCCCC4)c3)s2)CC1 | 1.54 | 565 |  |  |  | 
CSc1ccc(-c2cnc(N3CCC(C(N)=O)CC3)s2)cc1 | 0.031 | 576 | 2 | 0.2 | 40 | 1.6
NC(=O)C1CCN(c2ncc(-c3cccc(F)c3)s2)CC1 | 2.44 | 601 |  |  |  | 
NC(=O)C1CCN(c2nc(-c3ccc4c(c3)OCC4)cs2)CC1 | 12.2 | 401 |  |  |  | 
CC(C)Oc1ccc(-c2csc(N3CCC(C(N)=O)CC3)n2)cc1 | 3.87 | 178 |  |  |  | 
NC(=O)C1CCN(c2nnc(-c3ccc4c(c3)OCCCO4)s2)CC1 | 0.122 | 257 | > 60 | 51.2 | 3.2 | 21.2
NC(=O)C1CCN(c2nc(-c3cccc4sc5ccccc5c34)cs2)CC1 | 30.7 | 369 |  |  |  | 
Cc1ccc(-c2nnc(N3CCC(C(N)=O)CC3)s2)cc1 | 0.244 | 54 |  |  |  | 
NC(=O)C1CCN(c2nc(-c3cccc(F)c3)cs2)CC1 | 9.72 | 64 |  |  |  | 
COc1cccc(-c2csc(N3CCC(C(N)=O)CC3)n2)c1 | 1.94 | 357 |  |  |  | 
CN(C)c1cccc(-c2cc(N3CCC(C(N)=O)CC3)ncn2)c1 | 3.87 | 81 |  |  |  | 
Cn1ccc2cc(-c3csc(N4CCC(C(N)=O)CC4)n3)ccc21 | 7.72 | 534 |  |  |  | 
CN(C)c1cccc(-c2ncnc(N3CCC(C(N)=O)CC3)n2)c1 | 1.22 | 200 |  |  |  | 
CN(C)c1cccc(-c2nnc(N3CCC(C(N)=O)CC3)s2)c1 | 0.387 | 448 |  |  |  | 
NC1CCN(c2nc(-c3ccc(Br)cc3)cs2)CC1 | 2.44 | 182 |  |  |  | 
NC(=O)C1CCN(c2nc(-c3ccc4ccccc4c3)cs2)CC1 | 7.72 | 162 |  |  |  | 
Cc1cccc(-c2csc(N3CCC(C(N)=O)CC3)n2)c1 | 30.7 | 187 |  |  |  | 
O=C(Nc1ccccc1)C1CCN(c2nc(-c3ccc(Br)cc3)cs2)CC1 | 2.44 | 262 |  |  |  | 
CCOC(=O)C1CCN(c2ncc(-c3ccc4c(c3)OCCCO4)s2)CC1 | 0.031 | 320 |  |  |  | 
CCOc1ccc(-c2csc(N3CCC(C(N)=O)CC3)n2)cc1 | 3.87 | 212 |  |  |  | 
